Sampled rows, rich in hits. Any-hit rate of the full collection: about 4.5%.
CHO parental Ca = signal in parental CHO cells, OX1R antagonist counter-screen; inhibition, % at 5.6 µM; 330,000 tested, 0.63% active; parental CHO-K1, ATP-induced calcium, Fluo-8 fluorescence; AID 463079;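 active = inhibition above that plate's mean sample inhibition plus 3 SD, cut at about 26% in these data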;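 also: 0% = ATP-challenged DMSO wells and 100% = DMSO wells without ATP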
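material = parental CHO cells | also added = ATP as calcium-mobilizing challenge | dosing = single point at 5.6 µM | detection = intracellular calcium via Fluo-8 no-wash fluorescent dye | read-out = % inhibition | benchmarks = low control ATP plus DMSO, high control DMSO only | repeats = one well per compound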
TAAR1 antag = human TAAR1 antagonism. Q96RJ0. CHO RD-HGA16 TAAR1, Fluo-8 calcium fluorescence, antagonist. inhibition, % at 3 µM. 360,000 tested, 1.5% active;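 active = inhibition above a per-plate cutoff, the mean inhibition of test compounds on that plate plus 3 SD, cut at about 49% in these data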;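 also: 0% = DMSO plus EC80 beta-PEA response and 100% = DMSO alone without agonist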
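Test system: hTAAR1-expressing CHO RD-HGA16 cells, Gα16-coupled; Probe or stimulus: EC80 β-phenethylamine stimulus; Compound dosing: single nominal final test compound concentration of 3 µM; Timing: 140 s kinetic read after compound, 140 s after agonist; Signal: Fluo-8 calcium-sensitive fluorescence; Measure: % inhibition of agonist calcium response; Controls: DMSO and EC80 PEA controls.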
OX1R antag-1 = blocks the human orexin 1 receptor | O43613 | OX1R-expressing cells, FRET antagonist read-out | inhibition, % at 6.6 µM | 330,000 tested, 1.8% active | AID 485270; in the data active = inhibition mostly above about 38%, no sharp cut-off; inactive = mostly below about 40%;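 also: 0% = agonist challenge alone and 100% = reference antagonist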
Target sequence (O43613 whole entry, looked up): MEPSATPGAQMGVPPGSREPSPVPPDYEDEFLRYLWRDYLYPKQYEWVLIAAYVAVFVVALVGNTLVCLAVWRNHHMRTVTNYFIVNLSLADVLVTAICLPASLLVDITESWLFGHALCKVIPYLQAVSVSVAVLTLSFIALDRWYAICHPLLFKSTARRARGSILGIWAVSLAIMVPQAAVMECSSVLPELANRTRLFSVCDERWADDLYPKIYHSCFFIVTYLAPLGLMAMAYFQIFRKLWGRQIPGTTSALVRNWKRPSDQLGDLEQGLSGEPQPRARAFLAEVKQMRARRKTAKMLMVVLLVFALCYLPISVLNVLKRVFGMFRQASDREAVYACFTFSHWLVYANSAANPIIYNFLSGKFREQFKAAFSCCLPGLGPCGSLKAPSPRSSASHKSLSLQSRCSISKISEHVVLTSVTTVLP
TAAR1 agonist = human TAAR1 agonism; Q96RJ0; CHO RD-HGA16 TAAR1, Fluo-8 calcium fluorescence; vehicle wells 0%, saturating PEA agonist 100%; activation, % at 3 µM; 360,000 tested, 0.99% active;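 active = activation above the mean activation of all test compounds in the run plus 3 SD, cut at about 38% in these data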
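Test system: RD-HGA16 (CHO) cells co-expressing Gα16 and hTAAR1; dosing: one-point dosing at 3 µM (nominal); timing: 17-24 h seeding, 75 min 37 °C dye, 30 min RT; signal: kinetic Fluo-8 calcium fluorescence; read-out basis: % activation relative to PEA EC100 response; controls: DMSO and PEA EC100; replicates: n 1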
GPR7 antagonist = blocks human GPR7 receptor signaling; GPR7-expressing cells, fluorescence antagonist assay; inhibition, % at 4.4 µM; 290,000 tested, 1.1% active; in the data active = inhibition above about 16%, passing the limit was not always enough;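 also: cells stimulated with the agonist NPW; 0% = agonist with vehicle and 100% = vehicle without agonist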
OX1R antag-2 = antagonists of human orexin 1 receptor. 330,000 tested, 0.43% active. inhibition, % at 5 µM. CHO/OX1R cells, Fluo-8 calcium fluorescence, orexin A. O43613. AID 434989;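 active = inhibition above its plate's threshold, mean inhibition of all tested compounds on the plate plus 3 SD, cut at about 37% in these data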;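 also: 0% = orexin A challenge wells and 100% = SB-334867-A antagonist wells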
* marks the source's active call; other numbers are inactive results; . = no result shown.

SMILES	CHO parental Ca	TAAR1 antag	OX1R antag-1	TAAR1 agonist	GPR7 antagonist	OX1R antag-2
COc1ccc(-n2c(/C=C/c3ccc(O)c(O)c3)nc3ccccc3c2=O)cc1	-12	50*	7	11	-10	2
O=C1NC(=O)C(=Cc2ccc(-c3ccc(S(=O)(=O)N4CCOCC4)cc3)o2)C(=O)N1	4	-2	31	8	-1	-8
CC(C)OC(=O)C1C(c2ccc(I)cc2)CC2CCC1N2C (configuration not stated)	.	-13	.	2	.	.
C=CCCC1(CC)C(=O)NC(=S)NC1=O	.	-9	.	1	.	.
CC(=O)N1CCN(c2ccc([N+](=O)[O-])cc2C=C2C(=O)NC(=O)NC2=O)CC1	-4	1	64*	2	-7	1
COc1ccc(OC)c(-n2c(O)c(C=Nc3c(C)n(C)n(-c4ccccc4)c3=O)c(=O)[nH]c2=S)c1	6	11	12	1	-10	-19
O=C1NC(=S)N(c2ccc(Cl)cc2)C(=O)/C1=C/N1CCN(C(=O)c2ccco2)CC1	14	5	14	38*	2	8
COC1CCCCC1NCCc1ccccc1 (configuration not stated)	-18	-22	23	38*	7	-21
C[C@H]1C(=O)O[C@@H]2CCN3CC=C(COC(=O)[C@](C)(O)[C@]1(C)O)[C@H]23	-3	-12	9	1	.	3
O=C1/C(=C/c2cc3c(cc2Cl)OCO3)N2CCC1CC2	-17	.	23	.	1	-13
O=C(NC(=C(Cl)Cl)P(=O)(c1ccccc1)c1ccccc1)c1ccccc1	-18	11	69*	1	-9	-4
CCC(=NCc1ccc(F)cc1)c1c(O)n(C)c(=O)n(C)c1=O	6	17	6	9	6	-15
Oc1ccccc1-[n+]1c(-c2ccccc2)cc(-c2ccccc2)cc1-c1ccccc1	-8	51*	9	8	.	-23
COc1cc(/C=C/c2nc3ccccc3c(=O)n2-c2ccc(O)cc2)ccc1O	0	67*	-1	16	1	5
c1ccc(-c2ccc(CN3Cc4ccccc4-n4nncc4C3)cc2)cc1	.	31	.	0	.	.
NC(=O)c1ccc(N=Nc2c(O)[nH]c(=O)[nH]c2=O)cc1	-10	.	26	.	-9	-3
O=C(O)C1(c2ccc(Cl)cc2)CCC1	7	2	8	0	-13	-4
Cc1ccc(C[n+]2c(-c3ccc(C)cc3)cc(-c3ccc(C)cc3)cc2-c2ccc(C)cc2)cc1	98*	.	-5	.	.	96*
Cc1c(N=Nc2c(O)n(-c3ccc(Br)cc3)c(=O)[nH]c2=O)c(=O)n(-c2ccccc2)n1C	-2	-9	66*	11	-21	-16
O=C(O)c1cccc2nc3ccccc3nc12	-9	-4	48*	0	1	-3
COC1CC2C=C(C)C=CC=CC(=O)NC(c3ccccc3)CC=CCCC(O)CC(=O)C2=C1O (configuration not stated)	.	84*	.	7	.	.
COC(=O)C1=C(C)NC(=S)NC1c1ccc(N(CCCl)CCCl)cc1Cl (configuration not stated)	.	-46	.	0	.	.
CCOC(=O)c1ccccc1N	-7	1	9	0	.	-9
COc1ccc(OC)c(NP(=O)(Oc2ccccc2)Oc2ccccc2)c1	.	-9	.	0	-13	.
Oc1c(Br)c(Br)c(Br)c(Br)c1Br	-7	.	37*	.	.	7
SMILES	CHO parental Ca	TAAR1 antag	OX1R antag-1	TAAR1 agonist	GPR7 antagonist	OX1R antag-2
Oc1ccc(C(=C(Cl)Cl)c2ccc(O)cc2)cc1	-2	.	-2	.	3	3
COc1cc2c(c(OC)c1)C(=O)OC(C)CCCC(=O)CCCCC2 (configuration not stated)	-24	8	21	-1	-6	-22
CCOc1ccc(-n2c(O)c(N=Nc3ccc([N+](=O)[O-])cc3)c(=O)[nH]c2=O)cc1	-12	-19	76*	3	-3	-34
CN1CCN(c2cccc3c2C(=O)c2ccccc2C3=O)CC1	.	-14	.	3	-10	.
CCOC(=O)c1cc2c(cn1)[nH]c1ccccc12	-4	-24	64*	2	-6	8
O=C1CC=C2C3CC4N(CCC45c4cc(O)c(O)cc4N1C25)CC3=CCBr (configuration not stated)	.	-22	.	2	.	.
CCC(CO)NC(=O)C1C=C2c3cccc4[nH]cc(c34)CC2N(C)C1 (configuration not stated)	-1	-22	34	9	-10	1
Cc1ccc(C2=NC(C)(C)N3C2C3c2ccc([N+](=O)[O-])cc2)cc1 (configuration not stated)	6	-13	30	-1	-8	-17
O=S1(=O)NCC2(CC2)CN1Cc1ccccc1	.	-10	.	2	.	.
COc1ccc(NP(=O)(Oc2ccccc2OC)Oc2ccccc2OC)cc1	-11	59*	7	17	-10	3
CC1CN(c2ccc([N+](=O)[O-])c3cccnc23)CC(C)N1 (configuration not stated)	5	-13	79*	-1	-2	-24
Cc1cccc(N2C(=O)NC(=O)/C(=C\C=C\c3ccco3)C2=O)c1	-5	22	19	44*	-11	-10
O=c1[nH]c(O)c(N=Nc2ccc(SC(F)F)cc2)c(=O)[nH]1	-1	-18	42*	0	-14	4
CC(C)CN(CC(C)C)C(=O)C1C2c3ccccc3C(c3ccccc32)C1C(=O)O (configuration not stated)	.	-10	.	1	-5	.
CCN(CC)c1ccc(CNCCc2ccccc2F)cc1	-6	-4	2	40*	7	-16
O=P(Nc1ccccc1)(Nc1ccccc1)Oc1cccc(Cl)c1	-16	52*	1	14	-3	2
O=C(CN1CCN(C(=O)COc2cccc(F)c2)CC1)Nc1ccc(Cl)c(C(F)(F)F)c1	-10	-7	1	13	.	-19
C=CCNC(=S)Nc1ccc(OC(=O)Nc2ccc(Cl)c(Cl)c2)cc1	.	15	.	15	39*	.
CCOC(=O)[C@]12Cc3cc(Cl)ccc3[C@H]1N(C1CCCCC1)C(=O)c1cc(OC)ccc12	.	63*	.	2	.	.
CCN(C(=O)COC(=O)c1cn(C)c2ccccc12)c1ccc(F)cc1	-19	5	8	6	.	-1
